Measured values as given in PubChem BioAssay AID1537 (The Scripps Research Institute Molecular Screening Center, 2009).
The list shows a part of the results. Unmarked numbers belong to inactive results. The source made the active and inactive calls.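 How the source made its calls: active means inhibition above the hit cutoff derived for the primary screen (cut at about 15% in these data); inactive means the rest.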

Biological target: Serine hydrolase RBBP9 (Homo sapiens) (UniProt O75884)
Experiment: RBBP9 serine hydrolase blockers re-tested – biochemical, fluorescence polarization, FP-Rh probe, triplicate, confirmation (AID 1537);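 further: 0% = RBBP9 with DMSO and 100% = wells lacking RBBP9 protein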
Settings: recombinant RBBP9, FP-Rh probe fluorescence polarization; at 7.94 µM; hits give high values
Method in brief: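 Signal: fluorescence polarization, excitation 525 nm, emission 598 nm / Material: RBBP9 serine hydrolase enzyme, human / Times: 30 min enzyme-compound preincubation at 25 °C, 45 min probe labelling / Replicates: triplicate wells per compound / Medium: Tris/NaCl buffer, pH 8.0, with Pluronic / Also added: FP-Rh probe / Doses: single compound dose, 7.94 µM final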

Sequence of Serine hydrolase RBBP9 (Homo sapiens) (O75884 whole entry, looked up): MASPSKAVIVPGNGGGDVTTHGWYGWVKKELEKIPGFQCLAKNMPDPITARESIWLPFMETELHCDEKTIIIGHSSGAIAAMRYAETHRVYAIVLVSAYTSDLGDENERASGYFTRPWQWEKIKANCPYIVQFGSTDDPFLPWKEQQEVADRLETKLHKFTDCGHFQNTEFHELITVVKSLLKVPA

Row | Compound | inhibition
1 | O=[N+]([O-])c1c(NCCO)cc(Sc2nc3ccccc3s2)c2nonc12 | 45.7% (active)
2 | Cn1sc(=O)c2cc(S(=O)(=O)NC3CC3)ccc21 | 26.9% (active)
3 | C/C(=N/Nc1nc(-c2ccccc2)c(CC(=O)O)s1)c1ccccc1 | 31.2% (active)
4 | COc1ccc2c(c1)C(C)=CC(C)(C)N2C(=O)Nc1ccccc1 | 2.49%
5 | Cc1cc(F)ccc1S(=O)(=O)N1CCCOC1CNC(=O)C(=O)NCCC1=CCCCC1 (stereo not drawn) | 10.6%
6 | Oc1ccc(N=Cc2sc3ccccc3c2Cl)cc1 | 12.5%
7 | CCN(CC)C(=O)N1CCN(C(=O)c2ccc(C)cn2)CC1 | 9.27%
8 | O=C(CCCC(=O)N(CC(=O)NC1CCCC1)Cc1ccccc1Cl)Nc1ccccn1 | 1.03%
9 | C=CS(=O)c1sc(Cl)c(N2CCOCC2)c1[N+](=O)[O-] (stereo not drawn) | 34.7% (active)
10 | O=C1C=CC(=O)N1c1ccc(N2CCCCC2)cc1 | 25.9% (active)
11 | COc1cc(/C=N/NC(=O)Nc2ccccc2)ccc1OCCOc1ccccc1C | 0.38%
12 | COc1ccc(-n2nnnc2SCc2nc(N)nc(N3CCOCC3)n2)cc1 | 3.53%
13 | CC(C)OCCCNC(=O)CNC(=O)c1cccs1 | 11%
14 | COCCN(Cc1nc(-c2ccc(C(F)(F)F)cc2)no1)C(C)C | 1.94%
15 | COc1ccc(NS(=O)(=O)c2cc(NC(=O)CC(=O)c3ccc([N+](=O)[O-])cc3)ccc2C)cc1 | -3.45%
16 | CC1=NOC(=O)/C1=C\c1ccccc1 | 4.74%
17 | CCc1ccccc1NC1c2ccccc2C(=O)N1c1cccnc1 (stereo not drawn) | 3.9%
18 | CCC(=O)c1ccc(OCC(O)CN2CCN(c3cccc(C(F)(F)F)c3)CC2)cc1 (stereo not drawn) | 7.26%
19 | Cc1ccc(NC(=O)CN2CCC(C(N)=O)CC2)cc1[N+](=O)[O-] | 2.36%
20 | CCC(=O)N1CCCc2ccccc21 | 0.8%
21 | Cc1cc([N+](=O)[O-])nn1Cc1ccc(F)cc1 | 11.8%
22 | CCOc1ccc2[nH]c(=O)c(C(c3nnnn3CCOC)N3CCOCC3)cc2c1 (stereo not drawn) | 1.76%
23 | COc1ccc(N2C(=O)C3CCCN3C2c2cc(OC)c(OC)cc2OC)cc1 (stereo not drawn) | 3.25%
24 | COc1cc(C2C(C(=O)OCCC#N)=C(C)NC3=C2S(=O)(=O)c2ccccc23)cc(OC)c1OC (stereo not drawn) | 1.17%
25 | Nn1c(Cc2cccc3ccccc23)nnc1SCC(=O)N1CC(=O)Nc2ccccc21 | 6.4%
26 | O=c1[nH]n(-c2ccc([N+](=O)[O-])cc2)c(=O)c2ccccc12 | 20.4% (active)
27 | COc1cccc(NC(=O)c2ccc3c(SCC(=O)O)c4c(nc3c2)CCCC4)c1 | 6.99%
28 | Cc1ccnc(-n2sc3ccccc3c2=O)n1 | 72.8% (active)
